Source: publication PMC6905387 (ACS chemical biology, 2018)
“Also recorded” adds a separate entry of the source. Blank lines part the entries; values can stand above or below the molecule they belong to.

Key:
SmTGR [1] = target: T1, SmTGR (Schistosoma mansoni, UniProt Q962Y6); assay: SmTGR enzymatic assay; assay type: biochemical
T1 sequence (Q962Y6 1-598): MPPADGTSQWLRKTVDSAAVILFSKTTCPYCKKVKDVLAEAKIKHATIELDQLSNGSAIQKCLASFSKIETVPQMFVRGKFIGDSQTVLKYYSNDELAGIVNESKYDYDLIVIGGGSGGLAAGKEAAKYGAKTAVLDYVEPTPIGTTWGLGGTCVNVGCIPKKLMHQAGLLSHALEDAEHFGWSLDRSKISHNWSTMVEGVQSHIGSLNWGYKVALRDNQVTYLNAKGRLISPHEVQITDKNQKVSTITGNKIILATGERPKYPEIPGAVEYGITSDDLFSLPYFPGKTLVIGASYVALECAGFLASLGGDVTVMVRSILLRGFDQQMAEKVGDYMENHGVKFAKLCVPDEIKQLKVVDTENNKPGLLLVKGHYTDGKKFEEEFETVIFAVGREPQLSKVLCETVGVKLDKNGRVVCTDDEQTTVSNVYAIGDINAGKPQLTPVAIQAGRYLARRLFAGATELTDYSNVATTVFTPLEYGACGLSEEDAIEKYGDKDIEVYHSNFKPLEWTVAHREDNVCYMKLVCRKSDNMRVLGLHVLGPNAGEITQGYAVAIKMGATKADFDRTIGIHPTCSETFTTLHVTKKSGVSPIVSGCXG

Mammalian TrxR [2] = assay: Mammalian TrxR inhibition; assay type: biochemical; settings: in words
SmTGR [3] = target: T1, SmTGR; assay: Steady state experiments varying NADPH at saturating DTNB; assay type: biochemical
adult worms = assay: Schistosomicidal activity against ex vivo adult worms; parameters: species or system Schistosoma mansoni
In short: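 Adult Schistosoma mansoni were perfused from mice seven weeks after infection. They were cultured for 24 hr in RPMI with 10% fetal calf serum, 10 mM glutamine and 1X penicillin/streptomycin before test compound was added. Untreated worms served as controls. Worms were checked daily and scored dead when no movement was seen.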

schistosomula = assay: Schistosomicidal activity against ex vivo schistosomula; parameters: species or system Schistosoma mansoni
In short: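 Schistosomula were made by mechanical transformation of cercariae from infected Biomphalaria glabrata, then isolated on a Percoll gradient. They were cultured for 24 hr in M-199 with 10% fetal calf serum before test compound was added. Untreated larvae served as controls. Survival was followed by daily observation, and larvae without movement were scored dead.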

hGR = target: T2, hGR (Homo sapiens, UniProt P00390); assay: Activity against human glutathione reductase; assay type: biochemical; settings: results not shown
T2 sequence (P00390 44-522): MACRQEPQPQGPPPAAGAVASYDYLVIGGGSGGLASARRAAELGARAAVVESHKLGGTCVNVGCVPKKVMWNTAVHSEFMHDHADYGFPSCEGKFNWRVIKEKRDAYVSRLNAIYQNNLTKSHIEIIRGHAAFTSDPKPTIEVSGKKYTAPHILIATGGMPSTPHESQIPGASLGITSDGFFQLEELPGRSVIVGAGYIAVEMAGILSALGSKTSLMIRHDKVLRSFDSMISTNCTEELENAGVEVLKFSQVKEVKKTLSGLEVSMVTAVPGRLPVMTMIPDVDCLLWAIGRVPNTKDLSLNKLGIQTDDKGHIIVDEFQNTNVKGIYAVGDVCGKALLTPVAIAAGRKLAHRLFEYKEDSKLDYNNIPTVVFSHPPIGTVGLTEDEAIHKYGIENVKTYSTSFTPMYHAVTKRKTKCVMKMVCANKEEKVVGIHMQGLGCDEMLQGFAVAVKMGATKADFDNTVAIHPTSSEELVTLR

Mammalian TrxR [4] = settings: ref Bioassays AID 588453 and AID 588456, cited from earlier work
[5] = tested on: TGR activity in treated worms; assay: Inhibition of TGR in treated ex vivo worms; parameters: species or system Schistosoma mansoni; settings: adult worms cultured with 50 μM compound, versus DMSO-treated worms
[6] = Behaviour of compound in worm culture medium; assay type: physicochemical

Compound: O=C(O)c1ccc2cccnc2n1 [Compound 1, 1,8-naphthyridine-2-carboxylate]
- Selectivity for SmTGR over hTrxR (Mammalian TrxR [2]): high selectivity
- Inhibition mechanism versus NADPH (SmTGR [3]; NADPH 0.01 to 1 mM, DTNB 3 mM): mixed competitive inhibition mechanism
- KIS, binding of inhibitor to NADPH-bound enzyme (estimated) (SmTGR [3]; at 3 mM DTNB): 4.8 mM
- Adult worms killed (adult worms; 10 μM, in five days): 0%
- Adult worms killed (adult worms; 50 μM, in five days): 13%
- Schistosomula killed (schistosomula; 10 μM, in five days): 0%
- Schistosomula killed (schistosomula; 50 μM, in five days): 11%
- Activity against hGR (hGR): no detectable activity
- Inhibition of mammalian hTrxR (in words) (Mammalian TrxR [4]): does not inhibit; also recorded: undetectable inhibition
- Mammalian TrxR IC50 (Mammalian TrxR [4]): Inactive

Compound: OCCN1CCN(CCO)CC1 [Compound 2, 1,4-bis(2-hydroxyethyl)piperazine]
- SmTGR IC50 (SmTGR [1]; 6-His-tagged SmTGRwt 20 nM, 10 min preincubation with NADPH 100 μM, DTNB 3 mM): inactive

Compound: O=S(=O)(O)CCN1CCN(CCO)CC1 [Compound 4, 4-(2-Hydroxyethyl)-1-piperazineethanesulfonic acid]
- IC50 (SmTGR [1]): 3300 µM

Compound: CCOC(=O)c1c(C)oc2c1c(CN1CCN(CCO)CC1)c(O)c1ccccc12 [Compound 6, ethyl 5-hydroxy-4-{[4-(2-hydroxyethyl)piperazin-1-yl]methyl}−2-methylnaphtho[1,2-b]furan-3-carboxylate]
- IC50 (SmTGR [1]): 0.06 µM
- Fold more potent than 5 (SmTGR IC50) (SmTGR [1]; IC50 of 6 compared with IC50 of 5): 2000 fold
- Selectivity for SmTGR over hTrxR (Mammalian TrxR [2]): high selectivity
- Adult worms killed (adult worms; 10 μM, in five days): 9%
- Adult worms killed (adult worms; 50 μM, in four days): 100%
- Schistosomula killed (schistosomula; 10 μM, in five days): 100%
- Schistosomula killed (schistosomula; 50 μM, in 24 hr): killed all schistosomula
- GR (GSH disulfide reduction) activity in treated worms [5]: significant inhibition
- TrxR (DTNB reduction) activity in treated worms [5]: significant inhibition
- Solubility behaviour in culture medium [6]: initially precipitated in the culture medium then slowly dissolved over the following hours
- IC50 (Mammalian TrxR [4]; read-out: Mammalian TrxR IC50): 1.12 µM

The next lines start with results.

- IC50 (SmTGR [1]): 1100 µM
Compound: O=C(O)c1ccc2ccccc2c1 [CID: 7123, 2-Naphthoic acid]

- IC50 (SmTGR [1]): 2600 µM
Compound: O=C(O)c1ccc2ncccc2n1 [CID: 12426408, 1,5-Naphthyridine-2-carboxylic acid]

- IC50 (SmTGR [1]): 4400 µM
Compound: O=C(O)c1ccc(CN2CCN(CCO)CC2)nc1 [CID: 80159879, 6-((4-(2-Hydroxyethyl)piperazin-1-yl)methyl)nicotinic acid]

- IC50 (SmTGR [1]): > 10000 µM
Compound: NCCCCN1CCN(CCO)CC1 [Compound 3, 2-[4-(4-aminobutyl)piperazin-1-yl]ethanol]

- IC50 (SmTGR [1]): 120 µM
Compound: OCCN1CCN(Cc2cc(Cl)c3cccnc3c2O)CC1 [Compound 5, 5-chloro-7-((4-(2-hydroxyethyl)piperazin-1-yl)methyl)quinolin-8-ol]
- Selectivity for SmTGR over hTrxR (Mammalian TrxR [2]): high selectivity
- Adult worms killed (adult worms; 10 μM, in five days): 27%
- Adult worms killed (adult worms; 50 μM, in five days): 88%
- Schistosomula killed (schistosomula; 10 μM, in five days): 80%
- Schistosomula killed (schistosomula; 50 μM, in 24 hr): killed all schistosomula
- GR (GSH disulfide reduction) activity in treated worms [5]: significant inhibition
- TrxR (DTNB reduction) activity in treated worms [5]: significant inhibition
- Inhibition of mammalian hTrxR (in words) (Mammalian TrxR [4]): undetectable inhibition
- Mammalian TrxR IC50 (Mammalian TrxR [4]): Inactive
